# The list is not random: actives were taken first. Their share in the collection is about 6.1%.
# Measles CPE – compounds protecting cells from measles virus cytopathic effect, primary screen, measles RdRp inhibitor project, single point, MLSMR library, absorbance; Measles virus-infected cells, CPE protection; protection (pct of control), % at 4 µM; 140,000 tested, 1.5% active; in the data active = protection mostly above about 24%, no sharp cut-off; inactive = mostly below about 26%
# Yeast growth inh – growth inhibitors of yeast BB579 in restrictive medium, primary screen, yeast lifespan-shortening project, S. cerevisiae. OD615, 48 h. inhibition, % at 10 µM. 140,000 tested, 0.51% active. AID 804, 2007;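 active = inhibition above a set limit, 3 SD over the mean compound inhibition, cut at about 44% in these data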
#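 Material: Saccharomyces cerevisiae DeaD strain BB579, replicative lifespan model yeast; buffer or medium: CSMM-D restrictive synthetic medium containing dextrose (glucose); compound: 10 µM single dose, DMSO 0.25%; timing: 48 h compound exposure at 30 °C after 4 h preincubation; signal: turbidity as optical density at 615 nm; benchmarks: positive control amphotericin B 10 µg/mL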
# RAM inhibit – inhibitors of the yeast RAM network, primary screen, dse1pr::URA3 reporter, 5-FOA selection; S. cerevisiae dse1pr::URA3 reporter, 5-FOA growth OD615, 2 d; analog-sensitive cbk1-as2 kinase mutant strain; inhibition, % at 50 µM; 190,000 tested, 1.8% active;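 active = inhibition above a set limit, 3 SD over mean compound inhibition, cut at about 8.4% in these data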;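 also: inhibition rescues growth on 5-FOA so higher OD means more RAM inhibition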
# WT yeast gro inh – growth inhibition of WT strain, primary screen, mitochondrial fusion inhibitor project, WT and mutant strains, chemical genetic. mitochondrial fusion phenotypic screen. inhibition, % at 10 µM. 190,000 tested, 2.1% active. AID 1362, 2008; in the data active = inhibition above about 58%; tested in S. cerevisiae
# DAT uptake mod – changed hDAT dopamine uptake under cocaine IC80, either direction, primary screen, cocaine antagonist project, cell-based, LLC-PK1 hDAT, [14C]-dopamine uptake, MLSMR. Sodium-dependent dopamine transporter (Homo sapiens), Q01959. B-score at 10 µM. 110,000 tested, 1.3% active. LLC-PK1 hDAT cells, [14C]-dopamine uptake with cocaine IC80; actives deviate in either direction;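 active = Z score or B-score, a plate-position-corrected score, falls beyond the plate's 99.7% confidence bounds, in either direction; inactive = both scores lie inside the 99.7% bounds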
# Target sequence (Q01959 whole entry, looked up): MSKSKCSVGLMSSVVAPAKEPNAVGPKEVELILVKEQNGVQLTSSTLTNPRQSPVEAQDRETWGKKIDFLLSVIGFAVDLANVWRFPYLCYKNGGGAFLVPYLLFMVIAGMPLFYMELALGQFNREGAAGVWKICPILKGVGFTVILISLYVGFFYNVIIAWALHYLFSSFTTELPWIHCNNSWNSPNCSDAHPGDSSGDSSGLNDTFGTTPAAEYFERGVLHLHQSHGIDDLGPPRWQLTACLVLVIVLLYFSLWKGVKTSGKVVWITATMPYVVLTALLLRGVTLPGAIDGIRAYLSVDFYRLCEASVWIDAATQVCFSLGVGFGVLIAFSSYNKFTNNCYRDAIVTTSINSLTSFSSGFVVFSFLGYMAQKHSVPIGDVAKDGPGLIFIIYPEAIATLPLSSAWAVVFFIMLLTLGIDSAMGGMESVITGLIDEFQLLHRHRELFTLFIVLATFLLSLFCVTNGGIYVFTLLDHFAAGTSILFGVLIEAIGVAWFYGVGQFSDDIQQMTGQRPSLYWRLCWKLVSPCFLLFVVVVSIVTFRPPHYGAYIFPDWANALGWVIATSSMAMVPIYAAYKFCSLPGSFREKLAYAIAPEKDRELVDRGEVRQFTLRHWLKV
# Yeast lifespan up – compounds extending yeast replicative lifespan, primary screen, S. cerevisiae, OD615 | S. cerevisiae growth with nicotinamide; deaD strain in restrictive glucose medium | inhibition of the nicotinamide effect, % at 10 µM | 130,000 tested, 0.68% active | AID 775, 2007;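 active = inhibition above a set limit, placed 3 SD over the median of all compounds, cut at about 26% in these data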
#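 Assay system: engineered S. cerevisiae DeaD replicative-lifespan strain, galactose-grown log-phase cells; medium: restrictive CSMM-D dextrose medium; also added: nicotinamide, 1.5 mM, co-present with compound; schedule: 48 h compound exposure at 30 °C, humidified; detection: absorbance at 615 nm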
# Numbers stand for hits; – = inactive; · = not tested or not shown; ! = not active in a repeat.
SMILES,Measles CPE,Yeast growth inh,RAM inhibit,WT yeast gro inh,DAT uptake mod,Yeast lifespan up
Cc1ccc(C(=O)Nc2ccc3c(c2)CCC3)o1,–,–,–,–,–,–
Cc1ccc(OCC(=O)Nc2cccc(S(=O)(=O)N3CCCCC3)c2)c([N+](=O)[O-])n1,28.9,–,–,–,·,–
Cc1ccccc1CSCC(=O)Nc1ccccc1-c1ccccc1,–,–,–,74.0,·,–
CCOc1cc(C2NC(=O)NC(C)=C2C(=O)OCc2ccccc2)ccc1O (stereo not given),47,–,–,–,–,–
Cc1ccc(-n2cc(CN(C)Cc3ncc[nH]3)c(-c3cccc(C)c3)n2)cc1,·,·,–,58.7,·,·
CN1CCN(C(=S)NC(=O)c2ccc(C(C)(C)C)cc2)CC1,–,–,–,–,·,–
CC(C)C(c1nnnn1C(C)(C)C)N1CCN(c2cccc(Cl)c2)CC1 (stereo not given),–,–,–,75,–,–
O=C(CC1NCCNC1=O)Nc1ccc([N+](=O)[O-])cc1 (stereo not given),·,·,–,–,·,·
C=CCSc1nnc(NC(=O)COc2ccc3ccccc3c2)s1,–,–,–,86,–,–
CCC(=O)c1ccc(Oc2ccc(C(=O)c3ccc(C)cc3)cc2[N+](=O)[O-])cc1,–,–,11,–,·,–
O=C(NC1CCCCC1)N1CCC(n2cnc3ccccc32)CC1,76,–,–,–,–,–
CC(C)Cc1cc(C(=O)Nc2c(F)cc(F)cc2Br)no1,–,–,–,–,6.5,–
CCCCCCc1cc2cc(S(=O)(=O)c3ccc(Cl)cc3)c(=O)oc2cc1O,–,–,–,88,–,–
CCOC(=O)c1sc(NC(=O)Nc2ccc(Cl)cc2)cc1C,–,–,–,85,–,–
CCCCCCOc1ccc(-c2ccc(C#N)cn2)cc1,–,–,10,–,–,–
COc1cc(OC)c(NC(=O)CCCn2c(=O)oc3ccccc32)cc1Cl,–,–,11,–,·,–
Cc1cc2nc(SCCN3CCCC3)[nH]c2cc1C,–,–,–,–,-7.8,–
Cc1c(-c2ccc(Br)cc2)[n+](=O)c2c(n1[O-])CCCC2,·,·,–,–,·,·
CCCCCNC(=O)CCc1ccccc1,53,–,–,–,–,·
COc1cccc(C(=O)Nc2ccc(F)cc2F)c1,45,–,–,–,–,·
Cc1coc2c1C(=O)C(=O)c1c-2ccc2c1CCCC2(C)C,·,·,–,73,–,·
Cn1cc(Br)c(C(=O)Nc2c(F)c(F)c(F)c(F)c2F)n1,–,–,–,–,·,–
N#CCCN1CCN(C(=S)c2ccc(-c3ccc(Cl)c(Cl)c3)o2)CC1,–,–,–,·,–,–
O=C(CSCc1ccc(Cl)cc1)Nc1ccccc1O,·,·,–,–,·,·
Cc1ccccc1-n1c(SCC(=O)NC(N)=O)nc2sc(-c3ccccc3)cc2c1=O,–,–,–,–,·,–
SMILES,Measles CPE,Yeast growth inh,RAM inhibit,WT yeast gro inh,DAT uptake mod,Yeast lifespan up
COc1ccc(NC(=O)COc2nc3ccccc3nc2N2CCOCC2)c(OC)c1,·,·,–,–,·,·
O=C(CCC(=O)NCCCc1ccccc1)NCCCc1ccccc1,–,–,–,–,·,–
CC1=CC(C)C2(COC(=O)Nc3ccccc3)COC(C)C1C2C (stereo not given),·,·,–,–,·,·
Clc1ccc(-c2cc3ccccc3nc2N2CCOCC2)cc1,·,·,–,–,·,·
O=C1CC(c2ccc(Cl)cc2)CC(=O)C1CS(=O)(=O)c1ccccc1 (stereo not given),·,·,–,–,·,·
Cc1conc1NC(c1cccs1)c1ccc2cccnc2c1O (stereo not given),–,62.0,–,–,–,–
CCOC(=O)c1c(-c2ccc(C)o2)csc1NC(=O)CSc1nnc(C)s1,–,–,11.0,–,–,–
COc1ccc(COc2cc(-c3cccc(OC)c3)nc3ccc(NC(=O)c4cccnc4)cc23)cc1,–,–,–,–,2.7,–
COc1ccc(NC(=O)C(c2cc3c(cc2[N+](=O)[O-])OCO3)N2CCN(C=O)CC2)cc1 (stereo not given),23,–,–,–,·,–
COc1ccc([N+](=O)[O-])cc1N(CC(=O)NCC1CCCO1)S(C)(=O)=O (stereo not given),–,–,–,–,·,–
COc1ccc(OC)c(N(CC(=O)Nc2cccnc2)S(=O)(=O)c2ccc(OC)c(OC)c2)c1,–,–,–,–,-2.7!,–
CN1CCN(C(=O)C2=C[C@@H](c3csc4ccccc34)C[C@@H](OCc3ccc(CO)cc3)O2)CC1,·,·,–,–,–,·
O=C(NCCC(c1ccccc1)c1ccccc1)c1ccc(Br)o1,–,–,10,–,–,–
COc1ccc(-n2nc(C(=O)NCC(=O)NCc3ccco3)c3ccccc3c2=O)cc1Cl,–,–,–,–,–,–
COc1cc2c(cc1OC)C1Cc3ccc(OC)c(OC)c3C[N+]1([O-])CC2 (stereo not given),·,·,·,·,–,·
CCOc1ccc(NC(=O)COC(=O)C23CC4CC(CC(C4)C2)C3)c([N+](=O)[O-])c1,–,–,–,–,·,–
Nc1ccc(O)c2c1C(=O)c1ccccc1C2=O,–,69,–,–,–,–
CN1C(=O)C(c2nnc(Nc3cccc4ccccc34)s2)C2CC1(C)Oc1ccccc12 (stereo not given),–,–,9.0,–,·,–
O=C(CN1CCc2ccccc21)NC(=O)NCc1ccccc1,·,·,–,–,·,·
O=c1c2c([nH]c3ccccc13)CCCC2,–,–,–,–,–,–
CCOC(=O)N1CCC(N2C(=O)c3ccccc3C2Nc2ccc(C)cc2)CC1 (stereo not given),36.2,–,–,–,–,–
O=C(/C=C/Sc1ccccc1)c1ccccc1,–,–,–,–,–,–
COc1cc(C(=O)Nc2nc(-c3ccc(Cl)cc3)c(C)s2)ccc1OCC(=O)Nc1ccc(F)cc1,–,–,–,–,·,–

# Assay outcomes from PubChem BioAssay.
